Screening results deposited in PubChem by several laboratories.
In the library only some 1.9% were active in any assay of this set; here they are far more common.
aDG glyco up = increases alpha dystroglycan glycosylation. Pro5-aDG cells, alpha-DG glycosylation AlphaScreen (IIH6); 0% Pro5, 100% B10-LARGE cell signal. activation, % at 10 µM. 360,000 compounds, 0.22% hits. AID 624168;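 active = activation of at least 8% versus controls, or a plate z-score of at least 8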;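 also: Pro5 are CHO cells carrying HIG-tagged alpha-DG that lacks glycosylation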
Glyco luc inh = blocks N-linked glycosylation in D54 reporter cells. D54 ERlucT glycosylation luciferase reporter, 24 h; percent of 100 nM tunicamycin response. reporter increase, % at 12.5 µM. 360,000 compounds, 0.23% hits. AID 588692;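 active = mean luciferase reporter signal, scaled so untreated is 0 and the glycosylation-blocking control 100, at or above a set limit in every replicate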;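 also: luciferase carries N-glycosylation sites so blocking glycosylation raises the light; 0% = median of neutral control wells and 100% = median of 100 nM tunicamycin wells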
MsrA act = activators of bovine methionine sulfoxide reductase A; purified bovine MsrA, absorbance read-out; activation, % at 10.6 µM; 360,000 compounds, 0.3% hits; AID 602163; in the data active = activation above about 7.5%;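 also: 0% = vehicle and 100% = reference activator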
UCH37 inh = inhibitors of human deubiquitinating enzyme UCH37 | 330,000 compounds, 0.33% hits | inhibition, % (test concentration not listed) | AID 588478 | purified proteasome/UCH37, Ub-AMC cleavage fluorescence;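 active = mean inhibition over replicate wells above about 20%, limit read from the data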;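 also: 0% = compound-free wells with enzyme and 100% = wells lacking proteasome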
Target sequence (Q9Y5K5 whole entry, looked up): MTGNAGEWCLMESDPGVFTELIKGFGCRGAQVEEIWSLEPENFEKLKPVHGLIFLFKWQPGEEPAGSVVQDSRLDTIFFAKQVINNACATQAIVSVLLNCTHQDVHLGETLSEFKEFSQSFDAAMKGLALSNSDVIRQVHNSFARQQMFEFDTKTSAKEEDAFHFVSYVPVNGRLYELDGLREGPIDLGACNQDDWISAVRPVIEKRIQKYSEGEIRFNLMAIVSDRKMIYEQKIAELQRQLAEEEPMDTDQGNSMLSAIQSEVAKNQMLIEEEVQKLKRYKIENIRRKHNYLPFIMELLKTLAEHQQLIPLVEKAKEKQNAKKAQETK
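Schedule: 30 min plus 25 min, room temperature / Material: human UCH37 within purified proteasomes / Technique: AMC fluorescence intensity at 355/460 nm / Buffer or medium: pH 7.4 Tris-HCl (50 mM) with ovalbumin, ATP-MgCl2, DTT / Controls: wells without proteasome as full block, compound-free enzyme plus substrate as uninhibited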
Vif inh = HIV Vif inhibition | 340,000 compounds, 0.35% hits | HEK293T cells, Vif self-association by quenched fluorescence, imaging, 24 h | inhibition, % at 7.49 µM; in the data active = inhibition above about 50%, passing the limit was not always enough
MsrA inh = inhibitors of bovine MsrA; purified bovine MsrA, absorbance read-out; inhibition, % at 15.5 µM; 360,000 compounds, 0.75% hits; in the data active = inhibition above about 4.5%;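 also: 0% = vehicle wells with enzyme and 100% = reference inhibitor wells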
MsrA activ conf = confirmation of bovine methionine sulfoxide reductase A activators | shares compounds with MsrA act | 1,000 compounds, 12% hits | activation, % at 10.6 µM | purified bovine MsrA, absorbance read-out | AID 602270; in the data active = activation above about 4%;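 also: enzyme coupled to thioredoxin and thioredoxin reductase with NADPH; 0% = vehicle wells and 100% = reference activator wells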
Active calls of the source: *; · = no result shown; ! = not active in a repeat.

SMILES | aDG glyco up | Glyco luc inh | MsrA act | UCH37 inh | Vif inh | MsrA inh | MsrA activ conf
CN(C)Cc1c(C(=O)NN=Cc2ccc(OCc3c(F)cccc3Cl)cc2)nnn1-c1nonc1N | · | · | · | 0 | · | · | ·
O=C(NCCc1ccccc1)c1c(F)cccc1F | 0 | -5 | 11* | 0 | 15 | 0 | 0
O=C(Cn1c(=O)oc2cc(S(=O)(=O)N3CCCC3)ccc21)N1CCc2ccccc2C1 | 0 | -4 | -7 | 6 | 12 | 0 | ·
O=[N+]([O-])c1cccc(C=NNc2nnc(-c3ccccc3)c(-c3ccccc3)n2)c1 | · | · | · | 3 | · | · | ·
Cc1ccccc1NC(=O)CCC(=O)NN=Cc1cc([N+](=O)[O-])ccc1O | · | · | · | 8 | · | · | ·
O=C(Nc1ccc2c(c1)OCCO2)c1cncc(Br)c1 | 0 | -11 | 9.2* | 0 | -7 | 0 | 0
CS(=O)(=O)N1CCN(C(=O)c2ccc(Cl)s2)CC1 | 0 | 1 | 16* | -2 | 15 | -1 | -1
Cc1ccc(NC(=O)Nc2cccc([N+](=O)[O-])c2)cc1F | 0 | -10 | -4 | 4 | · | -2 | ·
C#CCN1C=C(C(=O)OCC)C(C)N(Cc2ccccc2I)S1(=O)=O (stereo unspecified) | 0 | 10 | 12* | 0 | -2 | 1 | 0
CN(C)/C=N/c1nc2nccc(-c3ccc(F)cc3)n2n1 | 0 | 4 | -3 | · | 0 | 2 | ·
COc1ccc(C(=O)N/C(=C\c2cn(S(=O)(=O)N(C)C)c3ccccc23)C(=O)NCCN2CCOCC2)cc1 | 0 | 3 | 18* | 2 | -3 | 4.6* | -1
O=C(COCC(=O)NN=Cc1ccc(F)cc1)NN=Cc1ccc(F)cc1 | · | · | · | 6 | · | · | ·
Cc1ccc(/C=N/NC(=O)c2nnn(-c3nonc3N)c2CN(C)C)o1 | 0 | 1 | -2 | · | 20 | 3 | ·
CN(C)c1ccc(C=c2c3ccccc3n3c2c2ccccc2[n+]3C)cc1 | 5 | -4 | -4 | · | -9 | 2 | ·
COc1ccc(/C(C)=N/NC(=O)CNC(=O)c2ccco2)c(OC)c1 | 0 | 1 | 8.6* | · | -8 | -1 | -3
O=C(NN=Cc1ccco1)c1ccc(NC(=O)C2CC2)cc1 | · | · | · | 7 | · | · | ·
COc1ccc(/C=C/C(=O)NC(=S)NNC(=O)c2ccco2)cc1OC | 0 | -1 | -5 | 3 | 8 | 3 | ·
COc1cc([N+](=O)[O-])ccc1NC(=O)CN(C)C | 0 | 2 | -3 | 9 | -3 | 2 | ·
COCCN(CCOC)Cc1cc(=O)oc2cc(C)ccc12 | 0 | 2 | 12* | · | · | 1 | -1
CCCCCc1c(C)nc(Nc2ccc(F)cc2)[nH]c1=O | 2 | -2 | 9.8* | 1 | -19 | -1 | 1
Cc1ccc(-n2c([C@@H]3C[C@H]3c3ccccc3)n[nH]c2=S)cc1 | 0 | 5 | 8.9* | 5 | · | 0 | -3
CCC(=O)OCCNc1cc(Sc2nc3ccccc3s2)c2nonc2c1[N+](=O)[O-] | 0 | 8 | -20 | 13 | -7 | 1 | ·
Cc1ccc(C(=O)Cn2c(=N)n(N)c3ccccc32)cc1 | 0 | -8 | -1 | 2 | 1 | -1 | ·
COc1ccc(C=NNC(=O)COc2cccc3ccccc23)c(C(=O)O)c1OC | · | · | · | 3 | · | · | ·
O=C(C[C@H]1C[C@@H]2c3cc(NS(=O)(=O)c4ccccc4)ccc3O[C@@H]2[C@H](CO)O1)N1CCOCC1 | 0 | 5 | 14* | · | · | 1 | -6
SMILES | aDG glyco up | Glyco luc inh | MsrA act | UCH37 inh | Vif inh | MsrA inh | MsrA activ conf
CC(=O)Nc1nnc(Cc2ccccc2)s1 | 0 | 0 | 8.6* | · | -3 | -1 | -3
S=c1[nH]nc2ccc3ccccc3n12 | 0 | 1 | 11* | · | · | 2 | 2
Nn1cnnc1NN=Cc1ccc(Cl)c([N+](=O)[O-])c1 | · | · | · | 10 | · | · | ·
O=c1c2ccccc2sn1-c1ccc(F)cc1 | 1 | 0 | 12* | 2 | 1 | 1 | 8.3*
CCN(CC)c1ccc(-c2sc(Nc3ccccc3)n[n+]2-c2ccc(F)cc2)cc1 | 0 | 0 | 17* | 2 | 16 | 3 | 4.0*
CC(=O)Nc1ccc(S(=O)(=O)NC2=C(N3CCN(Cc4ccccc4)CC3)C(=O)c3ccccc3C2=O)cc1 | 0 | 7 | 8.1*! | 4 | -6 | 1 | 1
